Test results reported in ChEMBL document CHEMBL1137090, “Heterocyclic bis-cations as starting hits for design of inhibitors of the bifunctional enzyme histidine-containing protein kinase/phosphatase from Bacillus subtilis” (J Med Chem, 2004).

Columns and labels:
HPr kinase/phosphorylase [1] = target: T1, HPr kinase/phosphorylase (Bacillus subtilis (strain 168), UniProt O34483); test: Inhibition of histidine containing protein in kinase assay
T1 sequence (O34483 whole entry): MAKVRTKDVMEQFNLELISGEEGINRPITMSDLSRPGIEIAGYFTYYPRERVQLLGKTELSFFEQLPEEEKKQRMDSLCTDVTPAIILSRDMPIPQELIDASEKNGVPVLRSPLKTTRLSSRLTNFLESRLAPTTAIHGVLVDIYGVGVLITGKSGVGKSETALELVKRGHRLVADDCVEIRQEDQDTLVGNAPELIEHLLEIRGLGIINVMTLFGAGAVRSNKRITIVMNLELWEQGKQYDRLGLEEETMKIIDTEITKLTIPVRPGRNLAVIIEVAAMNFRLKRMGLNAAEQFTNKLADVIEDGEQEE
In short: (§1)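 B. subtilis HPrK/P(Trx-His6-S-tag) kinase, 100 nM, added last to start the reaction with 10 µM HPr(His)6 or Crh(His)6, 0.5 mM [γ-32P]ATP, 5 mM MgCl2, 2 mM FBP, 0.1% BSA, 50 mM Tris pH 8, 10% DMSO; 37 °C, 10 min. Read-out is P81 paper capture, H3PO4 washes and scintillation counting. Thirteen serial inhibitor concentrations, typically in triplicate; EC50 and Hill coefficient from nonlinear regression.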

[2] = Hill slope for the compound was measured for inhibition of Crh kinase assay
[3] = Hill slope for the compound was measured for inhibition of histidine containing protein kinase assay; in short: as §1
[4] = target: HPr kinase/phosphorylase (Bacillus subtilis) (UniProt O34483); test: Effective concentration for inhibition of HPr kinase/phosphorylase in kinase assay
[5] = target: T2, HPr kinase/phosphorylase (Bacillus subtilis (strain 168)) (UniProt O34483); test: Percent inhibition of Histidine containing protein K in kinase assay with histidine containing protein at 100 uM
T2 sequence (whole entry): T1 sequence (O34483 whole entry)
In short: (§2)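 Single-point kinase test at 10 and 100 µM final compound. HPr(His)6 (10 µM) is phosphorylated by 100 nM B. subtilis HPrK/P(Trx-His6-S-tag) with 0.5 mM [γ-32P]ATP, 5 mM MgCl2, 2 mM FBP, 0.1% BSA, 50 mM Tris pH 8; 37 °C, 10 min. 32P incorporation measured on P81 paper by scintillation.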

[6] = target: T2, HPr kinase/phosphorylase (Bacillus subtilis (strain 168)); test: Percent inhibition of Histidine containing protein K in kinase assay with histidine containing protein at 10 uM; in short: as §2
[7] = target: T2, HPr kinase/phosphorylase (Bacillus subtilis (strain 168)); test: Percent inhibition of Histidine containing protein K in kinase assay at 10 uM; in short: as §2
[8] = target: T2, HPr kinase/phosphorylase (Bacillus subtilis (strain 168)); test: Percent inhibition of Histidine containing protein K in kinase assay at 100 uM; in short: as §2
[9] = target: T2, HPr kinase/phosphorylase (Bacillus subtilis (strain 168)); test: Percent inhibition of Histidine containing protein K/P in kinase assay; parameters: concentration or dose not given beside the values; settings: concentration not given here
HPr kinase/phosphorylase [10] = target: T1, HPr kinase/phosphorylase; test: Inhibition of histidine containing protein in kinase assay with ADP
In short: (§3)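 Kinase reaction, 37 °C 10 min: 100 nM HPrK/P(Trx-His6-S-tag), 10 µM HPr(His)6 or Crh(His)6, 0.5 mM [γ-32P]ATP, 2 mM FBP, 0.1% BSA, pH 8 Tris. ADP given alone or combined with inhibitor at a fixed concentration ratio; ≥13 conditions in triplicate. Phosphate retained on P81 paper is counted. EC50 and Hill coefficient fitted by nonlinear regression.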

[11] = Effective concentration for inhibition of […] in kinase assay along with ADP; parameters: species or system Bacillus subtilis; in short: as §3
[12] = Hill slope for the compound was measured for inhibition of histidine containing protein phosphatase assay
In short: (§4)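 Substrates HPr(His)6 or Crh(His)6 (8 µM final) are first fully phosphorylated by HPrK/P with [γ-32P]ATP and FBP, pH 8, 37 °C. Inhibitor, 13 serial concentrations premixed with inorganic phosphate (K2HPO4/KH2PO4, pH 8.0, 1 mM final), then added and incubated 2 h at 37 °C. Precipitating top concentrations excluded. Read-out by P81/scintillation; mean of n = 3; EC50 and Hill coefficient by nonlinear regression.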

[13] = Combined index for the compound to that of ADP in kinase assay against Crh
[14] = Hill slope for the compound was measured for inhibition of histidine containing protein kinase assay along with ADP; in short: as §3
[15] = Hill slope for the compound was measured for inhibition of Crh phosphatase assay
HPr kinase/phosphorylase [16] = target: T1, HPr kinase/phosphorylase; test: Inhibition of histidine containing protein in phosphatase assay; in short: as §4
[17] = Combined index for the compound to that of ADP in kinase assay against histidine containing protein
In short: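 B. subtilis HPrK/P(Trx-His6-S-tag), 100 nM, phosphorylating 10 µM HPr(His)6 or Crh(His)6; [γ-32P]ATP 0.5 mM, 50 mM Tris pH 8, 5 mM MgCl2, 2 mM FBP, 0.1% BSA, 37 °C, 10 min. Inhibitor and ADP co-varied at a constant ratio set by their separate EC50s; ≥13 conditions in triplicate. Chou-Talalay combination index computed at EC50.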

[18] = Effective concentration for inhibition of […] in phosphatase assay; parameters: species or system Bacillus subtilis; in short: as §4
[19] = Hill slope for the compound was measured for inhibition of Crh kinase assay along with ADP

Row | inhibition [5] [%] | inhibition [6] [%] | SMILES | also measured
1 | – | – | Nc1n(Cc2ccccc2)c2ccccc2[n+]1CCCCC[n+]1c(N)n(Cc2ccccc2)c2ccccc21 | EC50 (HPr kinase/phosphorylase [1]): 93 µM; Activity [2]: 1.3; Activity [3]: 1.3; EC50 [4]: 210 µM
2 | 96 | 41 | Nc1n(Cc2ccccc2)c2ccccc2[n+]1CCCCCCCCCCCCN1CCN(c2ccccc2)CC1 | –
3 | 97 | 40 | Nc1n(Cc2ccccc2)c2ccccc2[n+]1CCCCCCCCCCCCN1C(=O)c2ccccc2C1=O | –
4 | – | – | CCCCCCCCCCCC[n+]1c(N)n(Cc2ccccc2)c2ccccc21 | EC50 (HPr kinase/phosphorylase [1]): 29 µM; Activity [2]: 6.4; inhibition [7]: 18%; inhibition [8]: 90%; Activity [3]: 5.3; EC50 [4]: 32 µM
5 | 96 | 50 | Nc1n(Cc2ccccc2)c2ccccc2[n+]1CCCCCCCCCCCCNCc1ccccc1 | –
6 | 37 | 9 | Nc1n(Cc2ccccc2)c2ccccc2[n+]1CCCCCCCCCCCO | –
7 | 51 | 9 | CCCCCCCCCCCC[n+]1c(N)n(Cc2ccc(Cl)c(Cl)c2)c2ccccc21 | –
8 | 96 | 46 | Nc1n(Cc2ccccc2)c2ccccc2[n+]1CCCCCCCCCCCCNc1ccccc1 | –
9 | 20 | 11 | Nc1n(Cc2ccccc2)c2ccccc2[n+]1CCCc1ccccc1 | –
10 | 33 | 13 | Nc1n(Cc2ccccc2)c2ccccc2[n+]1Cc1ccccc1 | –
11 | 90 | 31 | Nc1n(Cc2ccccc2)c2ccccc2[n+]1CCCCCCCCCCCCN1CCOCC1 | –
12 | – | – | Nc1cccc[n+]1CCCCCCCCCCCC[n+]1ccccc1N | inhibition [9]: < 5%
13 | – | – | Nc1n(Cc2ccccc2)c2ccccc2[n+]1CCCCCCCCCCCC[n+]1c(N)n(Cc2ccccc2)c2ccccc21.Nc1ncnc2c1ncn2[C@@H]1O[C@H](COP(=O)(O)OP(=O)(O)O)[C@@H](O)[C@H]1O | EC50 (HPr kinase/phosphorylase [10]): 5.2 µM; EC50 [11]: 12 µM; EC50 (HPr kinase/phosphorylase [1]): 10 µM; Activity [12]: 2.1; CI [13]: 1.1; Activity [14]: 2.2; Activity [15]: 1.7; EC50 (HPr kinase/phosphorylase [16]): 16 µM; CI [17]: 1; Activity [2]: 2.4; EC50 [18]: 14 µM; Activity [3]: 1.8; Activity [19]: 2.3; EC50 [4]: 21 µM
14 | 6 | 4 | Nc1n(Cc2ccccc2)c2ccccc2[n+]1CCCO | –
15 | 55 | 9 | CCCCCCCC[n+]1c(N)n(Cc2ccccc2)c2ccccc21 | –
16 | 96 | 14 | CC(C)(C)OC(=O)NCCCCCCCCCCC[n+]1c(N)n(Cc2ccccc2)c2ccccc21 | –
17 | 39 | 2 | Nc1n(Cc2ccccc2)c2ccccc2[n+]1CCCCCCCCCCC(=O)[O-] | –
18 | 12 | 18 | CC(C)(C)OC(=O)NCCC[n+]1c(N)n(Cc2ccccc2)c2ccccc21 | –
19 | – | – | Nc1sc2ccccc2[n+]1CCCCCCCCCCCC[n+]1c(N)sc2ccccc21 | inhibition [9]: < 5%
20 | 5 | 13 | Nc1n(Cc2ccccc2)c2ccccc2[n+]1CCCCCCO | –
21 | – | – | Nc1cc2c(n[n+]1CCCCCCCCCCCC[n+]1nc3c(cc1N)-c1ccccc1CC3)CCc1ccccc1-2 | inhibition [9]: < 5%
22 | – | – | Cn1c(N)[n+](CCCCCCCCCCCC[n+]2c(N)n(C)c3ccccc32)c2ccccc21 | inhibition [9]: 64%
23 | 14 | 9 | CC(C)(C)OC(=O)NCCCCCC[n+]1c(N)n(Cc2ccccc2)c2ccccc21 | –
24 | 7 | 7 | CNC(=O)C[n+]1c(N)n(Cc2ccccc2)c2ccccc21 | –

Row | inhibition [5] [%] | inhibition [6] [%] | SMILES | also measured
25 | 3 | 2 | Nc1n(Cc2ccccc2)c2ccccc2[n+]1CC(=O)[O-] | –
26 | 14 | 13 | CCC[n+]1c(N)n(Cc2ccccc2)c2ccccc21 | –
27 | 96 | 38 | CCCCCCCCCCCC[n+]1c(N)n(CCCc2ccccc2)c2ccccc21 | –
28 | 93 | 11 | Nc1n(Cc2ccccc2)c2ccccc2[n+]1CCCCCCCCCCCCNC1CCCCC1 | –
29 | – | – | Nc1n(Cc2ccccc2)c2ccccc2[n+]1CCCCCCCC[n+]1c(N)n(Cc2ccccc2)c2ccccc21 | EC50 (HPr kinase/phosphorylase [1]): 20 µM; Activity [2]: 2.2; Activity [3]: 1.1; EC50 [4]: 71 µM
30 | 62 | 24 | NCCCCCCCCCCC[n+]1c(N)n(Cc2ccccc2)c2ccccc21 | –
31 | 23 | 0 | CCCCCCCCCCCC[n+]1c(N)n(Cc2ccc(C)cc2)c2ccccc21 | –
32 | 24 | 18 | NCCC[n+]1c(N)n(Cc2ccccc2)c2ccccc21 | –
33 | 98 | 0 | CCCCCCCCCCCC[n+]1c(N)n(CCc2ccccc2)c2ccccc21 | –
34 | 21 | 17 | CCCCCCCCCCCC[n+]1c(N)n(Cc2ccc(Cl)cc2)c2ccccc21 | –
35 | 16 | 13 | Nc1n(Cc2ccccc2)c2ccccc2[n+]1CC(=O)Nc1ccccc1 | –
36 | 33 | 12 | NCCCCCC[n+]1c(N)n(Cc2ccccc2)c2ccccc21 | –
37 | 11 | 3 | NC(=O)CCCCC[n+]1c(N)n(Cc2ccccc2)c2ccccc21 | –
38 | 95 | 34 | CCCCCCCCCCCC[n+]1c(N)n(Cc2ccc(OC)cc2)c2ccccc21 | –
39 | 34 | 13 | Nc1n(Cc2ccccc2)c2ccccc2[n+]1CCCCCN1CCN(c2ccccc2)CC1 | –
40 | – | – | Nc1ncnc2c1ncn2[C@@H]1O[C@H](COP(=O)(O)OP(=O)(O)O)[C@@H](O)[C@H]1O [ADENOSINE DIPHOSPHATE] | EC50 (HPr kinase/phosphorylase [1]): 4300 µM; Activity [2]: 1.4; Activity [3]: 0.9; EC50 [4]: 7400 µM
41 | – | – | c1c[n+](CCCCCCCCCCCC[n+]2cc[nH]c2)c[nH]1 | inhibition [9]: < 5%
42 | 93 | 35 | CN1CCN(CCCCCCCCCCCC[n+]2c(N)n(Cc3ccccc3)c3ccccc32)CC1 | –
43 | – | – | Nc1c2ccccc2cc[n+]1CCCCCCCCCCCC[n+]1ccc2ccccc2c1N | inhibition [9]: < 5%
44 | 32 | 12 | CCCCC[n+]1c(N)n(Cc2ccccc2)c2ccccc21 | –
45 | 53 | 12 | Nc1n(Cc2ccccc2)c2ccccc2[n+]1CCCCCNCc1ccccc1 | –
46 | 10 | 3 | Nc1n(Cc2ccccc2)c2ccccc2[n+]1CCCCCC(=O)[O-] | –
47 | 86 | 33 | Nc1n(Cc2ccccc2)c2ccccc2[n+]1CCCCCCCCN1CCN(c2ccccc2)CC1 | –
